Compounds with a hit are over-represented: about 3% of the library has one in this group of screens.
MEKK3 PB1 HTS = modulators of MEKK3-MEK5 PB1 binding, primary screen, biochemical, wildtype MEKK3, multiplex bead flow cytometry, Alexa488-MEK5; Mitogen-activated protein kinase kinase kinase 3 (Homo sapiens), Q99759; bead-based flow cytometry, Alexa488-MEK5 binding to MEKK3; actives lie on both sides; 0 = blocked by unlabeled MEK5, 100 = vehicle; binding response (% of control), % at 10 µM; 1.4% of 290,000 active; AID 1529, 2009;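 active = binding response more than 3 SD above or below the average of its plate-row segment, actives on both sides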;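 note: Alexa488 bead fluorescence after subtracting the streptavidin-only scavenger bead signal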
UBC13 polyUb = UBC13 polyubiquitin chain formation inhibitors, primary screen, biochemical, TR-FRET, uHTS; Ubiquitin-conjugating enzyme E2 N (Homo sapiens), P61088; AID 485273, 2010; inhibition, % at 20 µM; 0.47% of 330,000 active; in the data active = inhibition above about 45%, passing the limit was not always enough
Target sequence (P61088 whole entry, looked up): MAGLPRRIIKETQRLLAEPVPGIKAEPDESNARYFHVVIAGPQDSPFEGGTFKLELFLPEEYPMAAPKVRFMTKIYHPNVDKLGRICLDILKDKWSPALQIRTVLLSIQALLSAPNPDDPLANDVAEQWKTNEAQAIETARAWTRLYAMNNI
UCH37 inh = inhibitors of human UCH37 deubiquitinase, primary screen, biochemical, Ub-AMC cleavage, fluorescence; Ubiquitin carboxyl-terminal hydrolase isozyme L5 (Homo sapiens), Q9Y5K5; purified proteasome/UCH37; inhibition, % (test concentration not listed); 0.33% of 330,000 active;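 active = mean inhibition over replicate wells above about 20%, limit read from the data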;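 note: 0% = compound-free wells with enzyme and 100% = wells lacking proteasome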
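system = Proteasome-associated human UCH37 deubiquitinase | amount = 0.15 nM proteasome as dispensed | medium = pH 7.4 Tris-HCl (50 mM) with ovalbumin, ATP-MgCl2, DTT | incubation = 30 min preincubation with enzyme, 25 min cleavage at room temperature | detection = AMC fluorescence 355/460 nm | read-out basis = percent inhibition | controls = no-proteasome and no-compound wells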
MEKK2 WT-MEK5 = modulators of MEK5 binding to wildtype MEKK2, primary screen, biochemical, multiplex bead flow cytometry, Alexa488-MEK5; Alexa488-MEK5 binding to MEKK2 WT; actives lie on both sides; AID 1531, 2009; binding response (% of control), % at 10 µM; 1.1% of 290,000 active; in the data active = binding response below about 67% or above about 130%
MEKK2mut PB1 HTS = MEK5 binding signal on mutant MEKK2 PB1, primary screen, biochemical, multiplex bead flow cytometry, Alexa488-MEK5 | 0.35% of 290,000 active | AID 1530, 2009 | Alexa488-MEK5 binding to MEKK2 mutant | percent response, % at 10 µM; in the data active = percent response above about 24%, passing the limit was not always enough
Apaf1 inhib = inhibitors of human Apaf-1 apoptosome, primary screen, biochemical, DEVD-Rh110 fluorescence, uHTS. Apoptotic protease-activating factor 1 (Homo sapiens), O14727. reconstituted apoptosome caspase-3 activity. inhibition, % at 20 µM. 0.71% of 330,000 active. AID 489030, 2010; active = inhibition of at least 40% at 20 µM;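 note: plate controls were DMSO wells for no effect and DEVD-CHO caspase inhibitor wells for full effect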
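Assay system – apoptosome proteins · Medium – Hepes buffer, pH 7.5 · Also added – cytochrome c with DEVD-Rh110 · Timing – 30 min compound preincubation, 50 min activation, room temperature · Detection – Rh110 fluorescence, excitation 480 nm, emission 540 nm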
MEKK2wt confirm = modulators of MEK5 binding to wildtype MEKK2, confirmation, biochemical, single concentration, multiplex bead flow cytometry; shares compounds with MEKK3 PB1 HTS; Alexa488-MEK5 binding to MEKK2 WT; actives lie on both sides; binding response (% of control), % at 10 µM; 2.4% of 5,900 active; AID 1892, 2009; in the data active = binding response below about 16% or above about 210%; inactive = in between
MEKK2mut-MEK5 = mutant MEKK2 PB1-MEK5 binding signal retest – biochemical, single concentration, multiplex bead flow cytometry, confirmation; Alexa488-MEK5 binding to MEKK2 mutant; percent response, % at 10 µM; shares compounds with MEKK3 PB1 HTS; 2% of 5,900 active; AID 1893, 2009; in the data active = percent response mostly above about 71%, no sharp cut-off; inactive = mostly below about 38%;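 note: higher means compound restores mutant binding toward wildtype level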
MEKK3-MEK5 inh = MEKK3 wild-type PB1 binding to MEK5, inhibitors, confirmation, biochemical, bead multiplex flow cytometry, single concentration, wildtype | AID 1894, 2009 | binding response (% of control), % at 10 µM | Alexa488-MEK5 binding to MEKK3; stronger effect = lower value | shares compounds with MEKK3 PB1 HTS | 1.8% of 5,900 active;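 active = binding response below 72% of control, or above a set upper limit, though filed actives all read lower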;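 note: 100% = DMSO only wells and 0% = binding blocked by excess unlabeled MEK5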
Casp3 UBC13 ctr = CASP3 inhibitor validation, counterassay for project on UBE2N polyubiquitination blockers, biochemical, one dose | shares compounds with UBC13 polyUb | Recombinant caspase-3, Caspase-Glo 3/7 luminescence, 60 min | inhibition, % at 20 µM | AID 488856, 2010 | 4% of 1,400 active;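 active = mean inhibition across replicates above about 26%, limit read from the data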;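 note: plate controls were DMSO with caspase-3 for no effect and DMSO wells lacking enzyme for full effect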
Target sequence (P42574 whole entry, looked up): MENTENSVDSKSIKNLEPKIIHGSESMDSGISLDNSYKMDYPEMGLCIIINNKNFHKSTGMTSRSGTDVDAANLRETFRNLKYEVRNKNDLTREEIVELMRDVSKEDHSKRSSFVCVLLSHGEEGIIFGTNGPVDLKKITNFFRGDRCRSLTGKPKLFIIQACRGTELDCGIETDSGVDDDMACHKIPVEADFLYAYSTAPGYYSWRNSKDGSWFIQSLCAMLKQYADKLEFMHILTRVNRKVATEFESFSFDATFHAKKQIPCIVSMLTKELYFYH
UBC13 conf = UBC13 polyubiquitination inhibitors, single-point retest, confirmation, biochemical, TR-FRET, single concentration; inhibition, % at 10 µM; shares compounds with UBC13 polyUb; 68% of 1,400 active; in the data active = inhibition above about 45%
Apaf-1 inh conf = Apaf-1 inhibitors, single-dose retest, confirmation, biochemical, fluorescence, DEVD-Rh110, 20 µM; shares compounds with Apaf1 inhib; reconstituted apoptosome, caspase-3 DEVD-Rh110 fluorescence; inhibition, % at 20 µM; 25% of 1,800 active;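 active = mean inhibition of at least 40% at 20 µM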;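 note: plate controls were DMSO wells for no effect and DEVD-CHO caspase inhibitor control wells for full effect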
Rh110 quench = Rh110 fluorescence interference by putative Apaf-1 inhibitors, confirmation, artefact control for Apaf-1 inhibitor project, biochemical, 20 µM | shares compounds with Apaf1 inhib | quenched caspase reaction | activation (fluorescence interference), % at 20 µM | 1,800 tested, under 10 active | AID 504615, 2011;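 active = signal rise of 40% or more at 20 µM, treated as a fluorescence artifact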
Apaf1 inh interf = fluorescence interference of Apaf-1 inhibitor hits, dose response, artefact control for Apaf-1 inhibitor project | shares compounds with Apaf1 inhib | fluorescence interference counterscreen, Apaf-1 assay format | IC50, µM | 460 tested, under 10 active; call rule not given here
Numbers without * were called inactive; . = not tested or not shown; ! = repeats disagree; [ ] = dose if it differs, or a comment.

SMILES | MEKK3 PB1 HTS | UBC13 polyUb | UCH37 inh | MEKK2 WT-MEK5 | MEKK2mut PB1 HTS | Apaf1 inhib | MEKK2wt confirm | MEKK2mut-MEK5 | MEKK3-MEK5 inh | Casp3 UBC13 ctr | UBC13 conf | Apaf-1 inh conf | Rh110 quench | others
COC(=O)CCC(=O)OC1(C)C(=O)C2=CN(C3CCCC3)C(c3ccc(OC)cc3)=CC2=C(Br)C1=O (stereo not given) | 47*[inhibitor] | -92 | 2 | -8.0*[inhibitor] | -23 | 64* | 88 | 0 | 88 | . | . | 77* | 5 | Apaf1 inh interf=>100
O=C(Cn1cc2c(n1)CCCC2)NCCCN1CCCC1 | 102 | 15 | 3 | 134* | 2 | 41* | 113 | 4 | 94 | . | . | 39 | 0
O=C1CCc2ccc(OCCCCN3CCN(c4cccc(Cl)c4Cl)CC3)cc2N1 | 113 | 35 | 3 | 177*! | 15 | 43* | 1.0*[inhibitor] | -29 | 1.0* | . | . | 18 | 8
CCCOc1ccc(NCC(=O)Nc2ccc(C)cc2C)cc1 | 102 | -17 | 2 | 96 | 2 | 15 | . | . | . | . | . | . | .
O=C(c1cccc(C(=O)N2CCN(c3ncccn3)CC2)c1)N1CCN(c2ncccn2)CC1 | . | -4 | -6 | . | . | -7 | . | . | . | . | . | . | .
CN(C)CCCN1c2ccccc2Sc2ccc(Cl)cc21 | 102 | 18 | 4 | 153* | 13 | 42* | 149 | 27 | 107 | . | . | 16 | 8
CCCCCc1ccc(OCCCC[n+]2ccccc2)c(CCCCC)c1 | 105 | 59* | 9 | 164* | 28 | 59* | 158 | 25 | 111 | -4 | 84* | 39 | 12
CCOc1ccccc1NC(=O)N1CCCC1C(=O)Nc1nnc(CC)s1 (stereo not given) | 98 | 3 | 3 | 103 | 1 | -3 | . | . | . | . | . | . | .
Cc1ccccc1NC(=O)c1c(-c2ccccc2)noc1C | 103 | 11 | 3 | 106 | 5 | 3 | . | . | . | . | . | . | .
C#CCOCCOCCOCCNc1nc(N2CCN(C(=O)Cn3cc(CCCCN)nn3)CC2)nc(N2CCN(C(=O)[C@H]([C@@H](C)CC)n3cc(CCCN=C(N)N)nn3)CC2)n1 | . | 27 | -2 | . | . | 21 | . | . | . | . | . | . | .
COc1ccccc1CNCC(O)(c1ccc(F)cc1)c1ccc(F)cc1 | 94 | 18 | 2 | 101 | 1 | 1 | . | . | . | . | . | . | .
CCOc1ccc(C2C(C(=O)Nc3ccccc3)=C(C)N=c3s/c(=C/c4cccc(OCC(=O)O)c4)c(=O)n32)cc1 (stereo not given) | 94 | -20 | . | 82 | -10 | 20 | . | . | . | . | . | . | .
CCOc1ccc(C(=O)Nc2sc3c(c2C(=O)OC)CC(C)(C)NC3(C)C)cc1 | 105 | 52* | -218 | 152* | 34 | 41* | 137 | 13 | 100 | -1 | 24 | 9 | 12
N=c1n(Cc2ccccc2)c2ccccc2n1CC(O)COc1ccc(Cl)cc1Cl (stereo not given) | 111 | 65* | 5 | 220* | 63* | 52* | 172 | 30 | 97 | 0 | 91* | 38 | -18
Cc1ccccc1OCCNc1cc(N2CC(C)NC(C)C2)ccc1[N+](=O)[O-] (stereo not given) | 120 | 22 | 9 | 198* | 47 | 56* | 137 | 31 | 100 | . | . | 24 | 9
COc1cc2[nH]c(=O)n(CCC(=O)N3CC=C(c4ccccc4)CC3)c(=O)c2cc1OC | 97 | -3 | -11 | 100 | -2 | 6 | . | . | . | . | . | . | .
CCCCCc1cc(=O)oc2c(C(CCN3CCCC(C)C3)c3ccc(N(C)C)cc3)c(OC)cc(OC)c12 (stereo not given) | 116 | 9 | 4 | 149* | 50* | 68* | 178 | 39 | 110 | . | . | 38 | 10
COC(=O)c1c(NC(=O)c2nc3ccccc3s2)sc2c1CC(C)(C)NC2(C)C | 108 | 97* | -68 | 210* | 69* | 58* | 186 | 42 | 110 | -3 | 87* | 18 | 7
OCCN1CCN(CCCN2c3ccccc3Sc3ccc(Cl)cc32)CC1 | 79 | 90* | 1 | 160* | 10 | 46* | 141 | 27 | 105 | -4 | 99* | 5 | 8
O=C(c1ccc(OCCN2CCCCC2)cc1)c1c(-c2ccc(O)cc2)sc2cc(O)ccc12 | 111 | 92* | 2 | 201* | 28* | 47* | 143 | 33 | 94 | 4 | 102* | 8 | -5
CCCCCCCCCCC[N+](C)(C)CC/C=C1/c2ccccc2Sc2ccc(Cl)cc21 | 97 | 106* | . | 278* | 143* | 75* | 195 | 60 | 111 | 3 | 118* | 88* | 28 | Apaf1 inh interf=>100

Assay outcomes: PubChem BioAssay, several laboratories
